ChEMBL document CHEMBL2346563, “A series of nonsecosteroidal vitamin D receptor agonists for osteoporosis therapy” (Bioorg Med Chem, 2013)
Values belong to the compound of their own block, whether it stands above or below them.

Columns and labels:
Rattus norvegicus [1] = assay: Toxicity in ovariectomized immatured Sprague-Dawley rat osteoporosis model assessed as effect on serum calcium level at 25 ng/kg, po once daily for 5 times per week for 4 weeks relative to control; format: organism-based; details: in vivo, 2.5e-05 mg/kg, 672 h
How it was run: (§1)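 Ovariectomized female 8-week-old Sprague–Dawley rats, n = 6 per group. Oral dosing five times per week for 4 weeks in medium-chain triglyceride (1 mL/kg). Vehicle-treated OVX and sham rats served as controls. Abdominal aortic blood drawn under ether 24 h after the last dose; serum calcium measured by autoanalyzer. ΔCa (%) = (treated − vehicle)/vehicle × 100. Mean ± SE.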

Rattus norvegicus [2] = assay: Prevention of bone mineral density loss in ovariectomized immatured Sprague-Dawley rat osteoporosis model at 25 ng/kg, po once daily for 5 times per week for 4 weeks relative to control; format: functional
How it was run: (§2)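 Female 8-week-old Sprague–Dawley (Crj: CD (SD)) rats, ovariectomized or sham-operated, n = 6 per group. From one day after surgery, oral dosing five times per week for 4 weeks; vehicle was medium-chain triglyceride at 1 mL/kg. Distal femur BMD read by dual-energy X-ray absorptiometry 24 h after the last dose. ΔBMD (%) = (treated − vehicle)/(sham − vehicle) × 100. Mean ± SE.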

Rattus norvegicus [3] = assay: Prevention of bone mineral density loss in ovariectomized immatured Sprague-Dawley rat osteoporosis model administered orally once daily for 5 times per week for 4 weeks; format: functional, organism-based; how it was run: as §2
Rattus norvegicus [4] = assay: Toxicity in ovariectomized immatured Sprague-Dawley rat osteoporosis model assessed as effect on serum calcium level at 50 ng/kg, po once daily for 5 times per week for 4 weeks relative to control; format: organism-based; details: in vivo, 5e-05 mg/kg, 672 h; how it was run: as §1
Rattus norvegicus [5] = assay: Prevention of bone mineral density loss in ovariectomized immatured Sprague-Dawley rat osteoporosis model at 50 ng/kg, po once daily for 5 times per week for 4 weeks relative to control; format: functional; how it was run: as §2
Rattus norvegicus [6] = assay: Toxicity in ovariectomized immatured Sprague-Dawley rat osteoporosis model assessed as effect on serum calcium level at 80 ng/kg, po once daily for 5 times per week for 4 weeks relative to control; format: organism-based; details: in vivo, 8e-05 mg/kg, 672 h; how it was run: as §1
Rattus norvegicus [7] = assay: Toxicity in ovariectomized immatured Sprague-Dawley rat osteoporosis model assessed as effect on serum calcium level at 320 ng/kg, po once daily for 5 times per week for 4 weeks relative to control; format: organism-based; details: in vivo, 0.00032 mg/kg, 672 h; how it was run: as §1
Rattus norvegicus [8] = assay: Prevention of bone mineral density loss in ovariectomized immatured Sprague-Dawley rat osteoporosis model at 20 ng/kg, po once daily for 5 times per week for 4 weeks relative to control; format: functional; how it was run: as §2
Rattus norvegicus [9] = assay: Prevention of bone mineral density loss in ovariectomized immatured Sprague-Dawley rat osteoporosis model at 320 ng/kg, po once daily for 5 times per week for 4 weeks relative to control; format: functional; how it was run: as §2
Rattus norvegicus [10] = assay: Toxicity in ovariectomized immatured Sprague-Dawley rat osteoporosis model assessed as effect on serum calcium level at 20 ng/kg, po once daily for 5 times per week for 4 weeks relative to control; format: organism-based; details: in vivo, 2e-05 mg/kg, 672 h; how it was run: as §1
Rattus norvegicus [11] = assay: Prevention of bone mineral density loss in ovariectomized immatured Sprague-Dawley rat osteoporosis model at 80 ng/kg, po once daily for 5 times per week for 4 weeks relative to control; format: functional; how it was run: as §2
Rattus norvegicus [12] = assay: Toxicity in ovariectomized matured Sprague-Dawley rat osteoporosis model assessed as effect on body weight at 0.75 to 12 ng/kg, po once daily for 5 times per week for 4 weeks; format: organism-based; details: in vivo, 672 h
[13] = Oral bioavailability in Sprague-Dawley rat at 100 ug/kg; format: ADME, organism-based; details: in vivo, 0.1 mg/kg
How it was run: (§3)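 Male Sprague–Dawley rats, 8 weeks old, fed, n = 3 per route. Single 100 µg/kg dose, iv in ethanol/Tween20/saline (10:2:88) or po in ethanol/MCT (1:9). Blood taken from the jugular vein and centrifuged to plasma. Drug extracted with diethyl ether and quantified by LC-MS/MS. Bioavailability given as F (%).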

Salmonella typhimurium = assay: Genotoxicity in Salmonella typhimurium by Ames test; format: toxicity, organism-based; details: salmonella enterica subsp. enterica serovar typhimurium
[14] = Half life in Sprague-Dawley rat at 100 ug/kg, po; format: ADME, organism-based; details: in vivo, 0.1 mg/kg; how it was run: as §3
[15] = Volume of distribution at steady state in Sprague-Dawley rat at 100 ug/kg, iv; format: ADME, organism-based; details: in vivo, 0.1 mg/kg, read-out: Vdss; how it was run: as §3
[16] = Genotoxicity in micronucleus (unknown origin) by micronucleus assay
Rattus norvegicus [17] = assay: Prevention of bone mineral density loss in ovariectomized immatured Sprague-Dawley rat osteoporosis model at 10 ng/kg, po once daily for 5 times per week for 4 weeks relative to control; format: functional; how it was run: as §2
[18] = Cmax in Sprague-Dawley rat at 100 ug/kg, po; format: ADME, organism-based; parameters: dose 100 ug/kg, route oral; details: in vivo, 0.1 mg/kg; how it was run: as §3
Rattus norvegicus [19] = assay: Toxicity in ovariectomized matured Sprague-Dawley rat osteoporosis model assessed as effect on serum calcium level at 0.75 to 6 ng/kg, po once daily for 5 times per week for 4 weeks relative to control; format: organism-based; details: in vivo, 672 h
How it was run: (§4)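 Female 8-month-old Sprague–Dawley rats, ovariectomized or sham-operated, n = 8 per group. Starting one day post-surgery, oral dosing at 0.75–12 ng/kg, five times per week for 4 weeks; vehicle was MCT at 1 mL/kg. At 24 h after the last dose, aortic blood was taken for serum calcium by autoanalyzer. Distal femur and lumbar spine BMD measured by DXA.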

[20] = Total clearance in Sprague-Dawley rat at 100 ug/kg, iv; format: ADME, organism-based; details: in vivo, 0.1 mg/kg; how it was run: as §3
Rattus norvegicus [21] = assay: Toxicity in ovariectomized matured Sprague-Dawley rat osteoporosis model assessed as effect on serum calcium level at 12 ng/kg, po once daily for 5 times per week for 4 weeks relative to control; format: organism-based; details: in vivo, 1.2e-05 mg/kg, 672 h; how it was run: as §4
Rattus norvegicus [22] = assay: Prevention of bone mineral density loss in ovariectomized immatured Sprague-Dawley rat osteoporosis model at 40 ng/kg, po once daily for 5 times per week for 4 weeks relative to control; format: functional; how it was run: as §2
Rattus norvegicus [23] = assay: Toxicity in ovariectomized immatured Sprague-Dawley rat osteoporosis model assessed as effect on serum calcium level at 40 ng/kg, po once daily for 5 times per week for 4 weeks relative to control; format: organism-based; details: in vivo, 4e-05 mg/kg, 672 h; how it was run: as §1
[24] = AUC (infinity) in Sprague-Dawley rat at 100 ug/kg, iv; format: ADME, organism-based; parameters: dose 100 ug/kg, time infinity, route intravenous; details: plasma, 0.1 mg/kg; how it was run: as §3
Rattus norvegicus [25] = assay: Prevention of bone mineral density loss in distal femur of ovariectomized matured po dosed Sprague-Dawley rat osteoporosis model administered once daily for 5 times per week for 4 weeks; format: functional, organism-based; how it was run: as §4
[26] = AUC (infinity) in Sprague-Dawley rat at 100 ug/kg, po; format: ADME, organism-based; parameters: dose 100 ug/kg, time infinity, route oral; details: plasma, 0.1 mg/kg; how it was run: as §3
[27] = Mean residence time in Sprague-Dawley rat at 100 ug/kg, po; format: ADME, organism-based; details: in vivo, 0.1 mg/kg; how it was run: as §3
[28] = Mean residence time in Sprague-Dawley rat at 100 ug/kg, iv; format: ADME, organism-based; details: in vivo, 0.1 mg/kg; how it was run: as §3
Rattus norvegicus [29] = assay: Toxicity in ovariectomized immatured Sprague-Dawley rat osteoporosis model assessed as effect on serum calcium level at 10 ng/kg, po once daily for 5 times per week for 4 weeks relative to control; format: organism-based; details: in vivo, 1e-05 mg/kg, 672 h; how it was run: as §1
[30] = Half life in Sprague-Dawley rat at 100 ug/kg, iv; format: ADME, organism-based; details: in vivo, 0.1 mg/kg; how it was run: as §3
Rattus norvegicus [31] = assay: Prevention of bone mineral density loss in ovariectomized immatured Sprague-Dawley rat osteoporosis model at 30 ng/kg, po once daily for 5 times per week for 4 weeks relative to control; format: functional; how it was run: as §2
Rattus norvegicus [32] = assay: Toxicity in ovariectomized immatured Sprague-Dawley rat osteoporosis model assessed as effect on serum calcium level at 30 ng/kg, po once daily for 5 times per week for 4 weeks relative to control; format: organism-based; details: in vivo, 3e-05 mg/kg, 672 h; how it was run: as §1

Structure (SMILES): CCC(O)(/C=C/c1ccc(C(CC)(CC)c2ccc(-c3ccc(CC(=O)O)cc3)c(C)c2)cc1C)CC
Activity (Rattus norvegicus [1]): 0.7% | Activity (Rattus norvegicus [2]): 42% | Activity (Rattus norvegicus [3]): Dose-dependent effect | Activity (Rattus norvegicus [4]): 8.7% | Activity (Rattus norvegicus [5]): 81%

Structure (SMILES): C=C1/C(=C\C=C2/CCC[C@]3(C)[C@@H]([C@H](C)CCCC(C)(C)O)CC[C@@H]23)C[C@@H](O)C[C@@H]1O [CALCITRIOL]
Activity (Rattus norvegicus [6]): 2.5% | Activity (Rattus norvegicus [7]): 5.1% | Activity (Rattus norvegicus [8]): 4% | Activity (Rattus norvegicus [9]): 58% | Activity (Rattus norvegicus [10]): 2.5% | Activity (Rattus norvegicus [11]): 53%

Structure (SMILES): CCC(CC)(c1ccc(/C=C/C(O)(C(F)(F)F)C(F)(F)F)c(C)c1)c1ccc(-c2ccc(CC(=O)O)c(F)c2)c(C)c1
Activity (Rattus norvegicus [3]): Dose-dependent effect

bioavailability [13]: 95.1% | half-life [14]: 17.6 h | Vd [15]: 0.99 L/kg | Cmax [18]: 54 ng/mL | clearance [20]: 1.51 mL/min/kg | AUC(0-inf) [24]: 1130 ng·h/mL | AUC(0-inf) [26]: 1650 ng·h/mL | MRT [27]: 28.3 h | MRT [28]: 11.2 h | half-life [30]: 8.5 h
Structure (SMILES): CCC(O)(/C=C/c1ccc(C(CC)(CC)c2ccc(-c3ccc(CC(=O)O)cn3)c(C)c2)cc1C)CC
Activity (Rattus norvegicus [12]): Non-toxic | Activity (Salmonella typhimurium): Non-toxic | Activity [16]: Non-toxic | Activity (Rattus norvegicus [17]): 122% | Activity (Rattus norvegicus [19]): Non-toxic | Activity (Rattus norvegicus [8]): 172% | Activity (Rattus norvegicus [21]): Toxic | Activity (Rattus norvegicus [22]): 198% | Activity (Rattus norvegicus [23]): 8.4% | Activity (Rattus norvegicus [10]): 2.2% | Activity (Rattus norvegicus [25]): Dose-dependent effect | Activity (Rattus norvegicus [29]): -2.9%

Structure (SMILES): CCC(CC)(c1ccc(/C=C/C(O)(C(F)(F)F)C(F)(F)F)c(C)c1)c1ccc(-c2ccc(CC(=O)O)cc2)c(C)c1
Activity (Rattus norvegicus [31]): 89% | Activity (Rattus norvegicus [32]): 6.9% | Activity (Rattus norvegicus [17]): 47% | Activity (Rattus norvegicus [3]): Dose-dependent effect | Activity (Rattus norvegicus [29]): 0.6%
